KCNQ1 block: inhibitors of human KCNQ1 potassium channel; 310,000 tested, 1.3% active; B-score at 10 µM; P51787; CHO-K1 KCNQ1, FluxOR thallium flux fluorescence; active compounds read high;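 active means compounds whose thallium flux B-score, printed positive for inhibition, exceeds three library SD while starting fluorescence stays within three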;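 further: channel opened by potassium depolarization with thallium stimulus after 20 min compound exposure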
Target sequence (P51787 whole entry, looked up): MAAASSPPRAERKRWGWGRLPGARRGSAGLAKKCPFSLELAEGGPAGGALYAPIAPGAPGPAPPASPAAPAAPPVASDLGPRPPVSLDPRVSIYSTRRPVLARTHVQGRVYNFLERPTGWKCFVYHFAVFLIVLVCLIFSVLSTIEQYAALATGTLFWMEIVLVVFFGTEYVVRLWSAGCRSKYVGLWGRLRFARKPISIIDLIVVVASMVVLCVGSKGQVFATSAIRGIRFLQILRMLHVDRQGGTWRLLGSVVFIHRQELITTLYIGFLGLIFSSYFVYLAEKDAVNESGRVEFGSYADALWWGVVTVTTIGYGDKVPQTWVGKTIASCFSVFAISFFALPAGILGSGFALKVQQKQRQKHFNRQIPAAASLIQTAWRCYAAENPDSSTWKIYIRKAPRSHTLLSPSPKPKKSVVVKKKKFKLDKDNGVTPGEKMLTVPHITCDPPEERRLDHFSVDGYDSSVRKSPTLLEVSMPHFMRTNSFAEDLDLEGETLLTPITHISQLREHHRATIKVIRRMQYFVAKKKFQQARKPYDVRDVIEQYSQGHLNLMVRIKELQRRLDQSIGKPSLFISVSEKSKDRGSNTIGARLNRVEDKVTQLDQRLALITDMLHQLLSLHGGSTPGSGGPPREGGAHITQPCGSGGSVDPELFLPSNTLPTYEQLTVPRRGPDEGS
KCNK9 inh: human KCNK9 channel inhibition. Q9NPC2. HEK293 KCNK9, FluxOR thallium flux fluorescence; active compounds read low. B-score at 10 µM. 310,000 tested, 1.2% active;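 active means ratio B-score over 3 SD below the library mean, with starting fluorescence within 5 SD of its mean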;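 further: negative B-score means less thallium flux so channel inhibition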
KCNK3 block: human KCNK3 channel inhibition, primary screen; CHO-KCNK3 thallium flux, FluxOR fluorescence; active compounds read low; O14649; 340,000 tested, 0.84% active; B-score at 10 µM;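 active means B-score under library mean minus 4 SD, starting fluorescence ratio at most library mean plus 5 SD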;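 further: more negative B-score means stronger inhibition of thallium flux through KCNK3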
KCNQ1 pot: potentiators or activators of human KCNQ1 potassium channel; CHO-K1 KCNQ1, thallium flux FluxOR fluorescence; active compounds read high; B-score at 10 µM; 310,000 tested, 0.35% active; AID 2648;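 active means fluorescence ratio B-score, a plate-corrected score, at least three library SD, with initial intensity B-score within 5 SD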
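System: CHO-K1 cells stably expressing KCNQ1 / Medium: assay buffer for compound exposure, DMSO matched across wells / Reagent: thallium- and potassium-containing depolarizing buffer / Compound: one concentration, matched DMSO / Incubation: 20 min compound pretreatment at room temperature / Measured by: kinetic FluxOR fluorescence, 10 s baseline plus 110 s post-stimulus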
hERG rescue: hERG (human) protection from proarrhythmic block | 310,000 tested, 0.51% active | activation (rescue from dofetilide block), less the hit threshold, % at 10 µM | Q12809 | CHO-hERG, FluxOR thallium flux, dofetilide IC70 present;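 active means activation above the mean of controls blocked by dofetilide plus 5 SD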;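 further: thallium influx through hERG after potassium depolarization seen as dye fluorescence rise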
Kir21 block: inhibitors of mouse Kir2.1 inward-rectifier potassium channel; HEK293-Kir2.1, FluxOR thallium flux fluorescence; active compounds read low; B-score at 10 µM; 310,000 tested, 0.85% active;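 active means fluorescence ratio B-score at or below minus 3 SD of library scores, with starting-brightness B-score within 2 SD, cut at about -4.2 in these data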;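 further: channel flux triggered by added potassium and thallium sulfate stimulus; B-score of peak minus minimum fluorescence over baseline after thallium stimulus; more negative B-score means stronger Kir2.1 block with less thallium influx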
KCNK9 inh conf: confirmation of human KCNK9 potassium channel inhibitors. shares compounds with KCNK9 inh. HEK293 KCNK9 cells, FluxOR thallium flux fluorescence. inhibition, % at 10 µM. 4,900 tested, 43% active;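 active means thallium signal inhibited by more than 5 SD of the compound-free buffer control wells, on both duplicate plates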;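 further: 0% = assay buffer control wells without compound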
Kir2-1 spec: selectivity of KCNK9 modulators against mouse Kir2.1; Kir2.1 cells, FluxOR thallium flux fluorescence; 4,900 tested, 4% active; shares compounds with KCNK9 inh; inhibition, % at 10 µM; AID 492993;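 active means thallium signal drop more than 5 SD beyond the mean of the no-compound control wells, seen in both duplicate plates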;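 further: signal is fluorescence rise after thallium addition divided by baseline fluorescence; plate controls were assay buffer only for no effect and full block by chlorpromazine control for full effect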
HEK293 Tl ctr: second counter-screen for KCNK9 modulators: effect in non-induced cells. shares compounds with KCNK9 inh. non-induced KCNK9-HEK293, FluxOR thallium flux. inhibition, % at 10 µM. 4,900 tested, 40% active;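 active means thallium signal drop beyond 5 SD of the untreated control mean, on both duplicate plates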;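 further: plate controls were buffer only IC0 wells for no effect and SID17386958 at its maximal inhibitory level for full effect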
* marks the source's active call; other numbers are inactive results; i = inactive; x = no result shown. Shown are actives, neighbours in structure and some others; about 3.8% of the full set was active somewhere.

SMILES	KCNQ1 block	KCNK9 inh	KCNK3 block	KCNQ1 pot	hERG rescue	Kir21 block	KCNK9 inh conf	Kir2-1 spec	HEK293 Tl ctr
CC1CC(C)CN(S(=O)(=O)c2ccc(C(=O)N3CCN(c4ccccc4)CC3)cc2)C1 (configuration not stated)	i	i	i	i	-5	0.64	i	i	i
N/C(Cc1ccc([N+](=O)[O-])cc1)=N\OC(=O)COc1cccc2ccccc12	i	-8.3*	i	i	-9	-0.49	i	i	37%*
Cc1ccc(-c2ccc(C(=O)Nc3cccc(F)c3)o2)c2ccccc12	i	i	i	i	-17	1.5	i	i	i
COc1ccc(NC(=O)CSc2nnc(Cc3cccs3)n2-c2ccc(C)cc2)cc1	i	i	i	i	-7	-1	i	i	i
C(=N\N(Cc1ccccc1)c1ccccc1)/c1cccnc1	i	-12*	i	i	-11	-1.2	54%*	i	26%*
CCc1ccc(N=C2NC(=O)/C(=C/c3cc(OC)c(O)c(OC)c3)S2)cc1	i	-8.8*	i	i	-11	-0.11	i	i	34%*
COc1ccc(-c2csc(NC(=O)C3COc4ccccc4O3)n2)cc1OC (configuration not stated)	i	-16*	-10*	i	-16	0.01	64%*	i	i
S=c1nc(C2CC2)n(-c2ccccc2)[nH]1	i	i	i	i	-6	0.01	x	x	x
COc1ccccc1-n1c(SCc2cc(=O)oc3cc(O)ccc23)nc2ccccc2c1=O	i	-8.3*	i	i	-6	-0.15	32%*	i	i
Cc1ccccc1NC1=C(C(=O)c2ccccc2)N(C)S(=O)(=O)c2ccccc21	i	-12*	-9*	i	-11	0.34	32%*	i	38%*
C/C(=N\N=C(N)N)c1cccc(Cl)c1	i	i	i	i	-4	-2.6	x	x	x
C/C(=N\N=c1/scc(C)n1Cc1ccco1)c1cccc([N+](=O)[O-])c1	i	-8.7*	i	i	-6	-0.57	i	i	i
COc1cccc(C(=O)NCC(C)(C)SCc2ccc(F)cc2)c1	i	i	i	i	-6	0.37	i	i	i
N#Cc1c(-c2ccccc2)nc(SCC(=O)N2c3ccccc3Sc3ccccc32)[nH]c1=O	i	i	i	i	-38	1.2	i	i	25%*
CC(=O)c1cccc(NC(=S)NCc2ccccc2)c1	i	i	i	i	-5	1	x	x	x
CC(C)(C)NC(=S)NC(=O)C12CCC3CC(CC(C3)C1)C2	i	i	i	i	-2	-1.2	i	i	i
CC(C)CCNC(=O)[C@H](CSCc1ccccc1)N1Cc2ccccc2C1=O	i	i	i	i	-9	0.38	i	i	i
O=C(NC(=S)Nc1cc(Cl)ccc1N1CCOCC1)c1ccccc1[N+](=O)[O-]	i	i	i	i	-6	-0.01	x	x	x
COc1cc(/C=N/NC(=O)c2ccc3nc[nH]c3c2)cc(OC)c1OC	i	i	x	i	-3	0.1	x	x	x
CC1=CC(C)(C)N=C(NC#N)N1	i	i	i	i	-6	-2.4	x	x	x
O=C(CSc1ccc2nnc(-c3cccnc3)n2n1)NCc1ccco1	i	i	i	i	-4	-0.43	x	x	x
COc1ccc(C(c2nnnn2Cc2ccccc2)N2CCN(c3nc4ccccc4s3)CC2)cc1OC (configuration not stated)	i	-8.7*	i	i	-10	-0.41	i	i	i
CCC(=O)O[C@@H]1CC(=O)O[C@H](C)CC=CC=C[C@@H](O)[C@H](C)C[C@H](CC=O)[C@H](O[C@H]2O[C@H](C)[C@@H](O[C@H]3C[C@@](C)(O)[C@@H](OC(=O)CC)[C@H](C)O3)[C@H](N(C)C)[C@H]2O)[C@H]1OC	i	i	x	i	-7	1.7	x	x	x
CCCCCCCOC(=O)C[N+](C)(C)CCOC1CC2CCC1(C)C2(C)C (configuration not stated)	13*	-11*	i	i	-25	-8.2*	54%*	73%*	22%*
NNc1nc2c(Cl)c(Cl)ccc2s1	i	i	i	i	-3	1.2	x	x	x
SMILES	KCNQ1 block	KCNK9 inh	KCNK3 block	KCNQ1 pot	hERG rescue	Kir21 block	KCNK9 inh conf	Kir2-1 spec	HEK293 Tl ctr
CC1=CC(C)C2(COC(=O)Nc3ccccc3)COC(C)C1C2C (configuration not stated)	i	i	i	i	-13	-1.7	i	i	i
O=C(NC(=S)NCCC1=CCCCC1)c1ccccc1Br	i	i	i	i	1	-2.4	i	i	i
O=[N+]([O-])c1ccc(Nc2nc(NCCO)nc(N3CCCC3)n2)cc1	i	i	i	i	-12	0.01	x	x	x
CC(C)OCCCNc1ncnc2c1cnn2-c1ccccc1	i	i	i	i	-4	-1.4	x	x	x
Fc1ccccc1N1CC(c2ccccc2)C(c2cccs2)=N1 (configuration not stated)	i	-8.6*	i	i	-9	1.9	34%*	i	43%*
CCN(CC)S(=O)(=O)c1ccc(N2CCc3ccccc3C2)nc1	i	i	i	i	-14	-1.6	i	i	i
COc1ccc(CCNC(=O)c2cc3c(=O)n(C)c4ccccc4c3n2C)c(OC)c1	i	i	i	i	-13	-0.02	i	i	i
CC(Oc1ccc(S(=O)(=O)N2CCCC2)cc1[N+](=O)[O-])C(=O)N(C)c1ccccc1 (configuration not stated)	i	i	i	i	-8	1	x	x	x
CCCn1nc(C(=O)Nc2nnc(CC)s2)c2ccccc2c1=O	i	i	i	i	-18	0.02	x	x	x
O=C(O)/C=C/C(=O)Nc1ccc(OC(F)(F)F)cc1	i	i	i	i	-2	0.03	x	x	x
COc1ccccc1N(CC(=O)NCc1ccccc1C)S(=O)(=O)c1ccc(C)cc1	i	i	i	i	-9	-0.97	x	x	x
COc1ccc(S(=O)(=O)Nc2c(C)nc3nc(C)[nH]n3c2=O)cc1	i	i	i	i	-6	0.9	i	i	i
Cc1cc(C(F)(F)F)nn1CC(=O)N(C)c1ccccc1	i	i	i	i	-3	0.76	x	x	x

Screening results from PubChem.
